Screening data deposited in PubChem BioAssay by The Scripps Research Institute Molecular Screening Center.
NS3 helicase inh = HCV NS3 helicase inhibition; NS3 helicase DNA unwinding, Cy5 molecular beacon fluorescence; inhibition, % at 10.9 µM; hit rate 0.56% among 290,000; AID 1800;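 active = inhibition above the mean of all tested compounds plus 3 SD, set per campaign, cut at about 35% in these data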;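 note: 0% = DMSO wells and 100% = thioflavine S control wells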
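Assay system: hepatitis C virus NS3 helicase domain fragment enzyme. Also added: annealed dual-labelled DNA beacon duplex, ATP-started. Timing: 1 h reaction at 25 °C, ATP-initiated. Technique: Cy5 fluorescence at 0 and 60 min, beacon hairpin quenching. Evaluation: % inhibition of unwinding. Replication: one well per compound.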
core dimer inh = blocks dimerization of HCV core protein; inhibition, % at 5 µM; hit rate 0.33% among 300,000; AID 1899; TR-FRET GST/Flag-core106 dimerization, 1536-well;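 active = inhibition above the mean of all tested compounds plus 3 SD, set per screening campaign, cut at about 45% in these data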
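Material: GST/Flag-tagged HCV core106 proteins. Incubation: 4 h, 22.5 °C incubation. Read-out basis: inhibition (%) from 671 over 617 nm ratio. Measured by: TR-FRET, excitation 340 nm, emission 617 and 671 nm.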
rCAG binder = binds r(CAG) RNA repeats; r(CAG) RNA repeat, TO-PRO-1 dye displacement fluorescence; inhibition, % at 3 µM; hit rate 1.3% among 370,000; AID 651821;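 active = inhibition above the plate cutoff, the mean of all test compounds on that plate plus 3 SD, cut at about 35% in these data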;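 note: 0% = DMSO alone and 100% = 100 µM mitoxantrone as full dye displacement; higher means more dye released from RNA so lower well fluorescence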
TAAR1 agonist = human TAAR1 agonism | CHO RD-HGA16 TAAR1, Fluo-8 calcium fluorescence; vehicle wells 0%, saturating PEA agonist 100% | activation, % at 3 µM | Q96RJ0 | hit rate 0.99% among 360,000;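 active = activation above the mean activation of all test compounds in the run plus 3 SD, cut at about 38% in these data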
Target sequence (Q96RJ0 whole entry, looked up): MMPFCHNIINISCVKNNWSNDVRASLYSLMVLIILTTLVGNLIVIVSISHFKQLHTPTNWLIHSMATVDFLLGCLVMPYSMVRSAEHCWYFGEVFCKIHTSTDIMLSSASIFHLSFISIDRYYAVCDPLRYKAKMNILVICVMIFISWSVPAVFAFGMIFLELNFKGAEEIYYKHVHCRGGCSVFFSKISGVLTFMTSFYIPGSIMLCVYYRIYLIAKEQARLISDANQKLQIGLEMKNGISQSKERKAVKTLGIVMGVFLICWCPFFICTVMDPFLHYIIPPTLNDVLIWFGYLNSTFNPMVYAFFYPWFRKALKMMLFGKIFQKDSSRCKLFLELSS
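test system = CHO RD-HGA16 cells carrying human TAAR1 plus Gα16 | schedule = 17-24 h seeding, 75 min 37 °C dye, 30 min RT | compound dosing = 3 µM single concentration | control set = DMSO and PEA EC100 | replicates = n 1 | signal = Fluo-8 fluorescence, 5 s baseline then 140 s kinetic read | measure = percent activation vs PEA EC100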
TAAR1 antag = human TAAR1 antagonism | CHO RD-HGA16 TAAR1, Fluo-8 calcium fluorescence, antagonist | inhibition, % at 3 µM | hit rate 1.5% among 360,000;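 active = inhibition above a per-plate cutoff, the mean inhibition of test compounds on that plate plus 3 SD, cut at about 49% in these data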;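 note: 0% = DMSO plus EC80 beta-PEA response and 100% = DMSO alone without agonist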
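Material: CHO RD-HGA16 cells bearing hTAAR1; compound dosing: one-point dosing, 3 µM nominal final; schedule: dye loading 75 min at 37 °C, then 30 min room temperature; measured by: calcium fluorescence with Fluo-8; control set: vehicle and agonist controls; replication: n of 1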
* marks the source's active call; other numbers are inactive results; nt = no result shown. This is a sample that favours compounds with a hit; in the whole collection about 3.7% have one here.

SMILES	NS3 helicase inh	core dimer inh	rCAG binder	TAAR1 agonist	TAAR1 antag
COC(=O)[C@]12C[C@H](CC(=O)NCc3ccccc3)C(=O)N(Cc3ccc4c(c3)OCO4)C1=C[C@H](C(C)C)O[C@@H]2C1CC1	nt	nt	3	nt	nt
C(#CC1=CCCCC1)CNCC1CC1	nt	nt	1	nt	nt
COc1ccc([C@@H]2CC=C(C(=O)O)[C@H](c3cccc(Cl)c3)N2S(=O)(=O)c2ccccc2C)cc1	nt	31	74*	0	5
C=CCC[C@@H](Cc1ccc(F)cc1)C(=O)OC[C@H](Cc1c[nH]c2ccccc12)NC(=O)[C@@H](CC=C)CC(=O)N[C@H](CO)Cc1ccccc1	nt	nt	1	14	55*
COc1ccc(/C=C(\C#N)c2nc3ccc(C)cc3[nH]2)cc1Oc1ccc(C(F)(F)F)cc1[N+](=O)[O-]	3	17	7	3	-1
CN(C)S(=O)(=O)c1cccc(NC(=S)N/N=C/c2cccc(O)c2)c1	7	-5	9	16	22
O=C(CCNC(=O)c1ccc(Br)cc1)NCC1CCCO1 (stereo not drawn)	nt	-1	4	2	-5
O=C(Nc1cccc(Cl)c1)Nc1ccc2nccnc2c1	-9	1	15	47*	58*
COC(=O)NNC(=O)C12CC3CC(CC(C3)C1)C2	6	-8	5	1	-22
CC(C)n1nnnc1C1(C)Cn2nccc2C(=O)N1Cc1cccc(C(F)(F)F)c1 (stereo not drawn)	nt	nt	2	nt	nt
Cc1cc(SCC(=O)N/N=C/c2ccc(O)c(O)c2O)c(C)cc1Br	24	4	55*	22	36
CC(O)CN(CC(C)O)c1ccc2c(c1)Cc1cc([N+](=O)[O-])ccc1-2 (stereo not drawn)	nt	nt	7	93*	79*
C[C@H]1CCCN1c1ccc2c(c1)O[C@H]1CCN(C1)S2(=O)=O	nt	nt	5	nt	nt
CCOC(=O)C1=C(COC(=O)/C=C/c2ccc(C)o2)NC(=O)NC1C (stereo not drawn)	nt	nt	-2	13	22
COc1ccc(CC(N)c2csc(NC(=O)C(c3ccccc3)c3ccccc3)n2)cc1 (stereo not drawn)	nt	nt	13	47*	23
Cc1ccc(-c2cc(-c3nnc(SCc4cccc5ccccc45)n3N)[nH]n2)cc1	nt	nt	15	nt	nt
CCC(=O)c1ccc(OCC(O)CNCc2ccc(F)cc2)cc1 (stereo not drawn)	0	0	2	8	-17
O=C1C(Cl)=C(Nc2ccc(O)cc2)C(=O)c2ccccc21	19	-26	1	-3	56*
Cc1cccc(N(CC(=O)NCc2ccc3c(c2)OCO3)C(=O)CCC(=O)Nc2ccccn2)c1C	4	nt	-6	19	52*
Cc1cnc(NC(=O)Nc2ccc(Cl)cc2)s1	-10	-3	29	40*	21
C=CCn1c(COc2ccccc2)nnc1SCc1ccc(C#N)cc1	-2	1	-9	8	12
Cc1ccc(C(C(=O)NCc2ccccc2)N(Cc2cccs2)C(=O)c2ccc3c(c2)OCCO3)cc1 (stereo not drawn)	-10	21	4	16	64*
O=C(Nc1cccc(-n2cnnn2)c1)c1cc(Cl)nc(Cl)c1	-5	-2	5	49*	30
COc1ccc(-c2oc(NC(=O)c3ccc(C)cc3)c(C#N)c2-c2ccc(OC)cc2)cc1	-9	60*	22	4	1
COc1ccc(NC(=O)CCCN2C(=O)/C(=C\c3ccco3)SC2=S)cc1	23	-6	16	2	24
SMILES	NS3 helicase inh	core dimer inh	rCAG binder	TAAR1 agonist	TAAR1 antag
CCN=C1SC(CC(=O)Nc2ccc3c(c2)OCO3)C(=O)N1CC (stereo not drawn)	12	10	0	16	59*
NNc1ccc([N+](=O)[O-])c2[nH][nH]c(=O)c12	nt	nt	42*	5	-14
Cc1cccc(NC(=O)c2ccc(N(C)C3CCCCC3)c([N+](=O)[O-])c2)n1	-2	4	1	8	63*
CC(C)(C)[C@H]1COC(=O)[C@@H](Cc2ccc(F)cc2)C/C=C\C[C@@H](CC(=O)N[C@@H](CO)Cc2ccccc2)C(=O)N1	nt	nt	-7	22	58*
O=C(COC(=O)c1cc(-c2cccs2)nc2ccccc12)NCc1ccco1	9	63*	18	7	21
CN1C[C@@H]2[C@@H]3C(=O)N(Cc4ccccc4)C(=O)[C@@H]3[C@](Cc3ccccc3)(C1=O)N2C(=O)c1ccc(C(C)(C)C)cc1	nt	nt	-1	42*	17
